{"data": "Measured values from different studies", "Chymotrypsinogen A": "Chymotrypsinogen A (Bos taurus, UniProt P00766)", "lecA": "PA-I galactophilic lectin (lecA, Pseudomonas aeruginosa, UniProt Q05097)", "ADH1 W55R": "ADH1 (Saccharomyces cerevisiae, UniProt P00330, W55R)", "note": "Each line is one published result; the experiments were not run side by side."}
{"SMILES": "CCCC[C@H](NC(=O)[C@H](CCC(N)=O)NC(=O)[C@H](CO)NC(=O)[C@H](C)NC(=O)CCCCCN)C(=O)N[C@@H](CCCBr)B(O)O", "target": "Chymotrypsinogen A", "observed": "enzyme activity", "action": "inhibitor", "method": "fluorescence", "Ki [µM]": 0.166}
{"SMILES": "O=C(CCCCn1cc(CCN2CCN(c3cc4c(cc3F)c(=O)c(C(=O)O)cn4C3CC3)CC2)nn1)Nc1ccc(S[C@@H]2O[C@H](CO)[C@H](O)[C@H](O)[C@H]2O)cc1", "target": "lecA", "observed": "ligand displacement", "method": "FP", "Ki [µM]": 2.7}
{"SMILES": "CCCC[C@H](NC(=O)[C@H](CCC(N)=O)NC(=O)[C@H](CO)NC(=O)C[C@@H](Cc1ccc2ccccc2c1)NC(=O)CCCCCN)C(=O)N[C@@H](Cc1ccccc1)B(O)O", "target": "Chymotrypsinogen A", "observed": "enzyme activity", "action": "inhibitor", "method": "fluorescence", "Ki [µM]": 0.00721}
{"SMILES": "[N-]=[N+]=NCCCC(=O)Nc1ccc(S[C@@H]2O[C@H](CO)[C@H](O)[C@H](O)[C@H]2O)cc1", "target": "lecA", "observed": "ligand displacement", "method": "FP", "Ki [µM]": 4.01}
{"SMILES": "NC(=O)C1=CN([C@@H]2O[C@H](COP(=O)(O)OP(=O)(O)OC[C@H]3O[C@@H](n4cnc5c(N)ncnc54)[C@H](O)[C@@H]3O)[C@@H](O)[C@H]2O)C=CC1", "target": "ADH1 W55R", "observed": "enzyme activity", "action": "inhibitor", "Ki [µM]": 570}
{"SMILES": "[N-]=[N+]=NCC(=O)Nc1ccc(S[C@@H]2O[C@H](CO)[C@H](O)[C@H](O)[C@H]2O)cc1", "target": "lecA", "observed": "ligand displacement", "method": "FP", "Ki [µM]": 4.16}
{"SMILES": "NC(=O)C1=CN([C@@H]2O[C@H](COP(=O)(O)OP(=O)(O)OC[C@H]3O[C@@H](n4cnc5c(N)ncnc54)[C@H](O)[C@@H]3O)[C@@H](O)[C@H]2O)C=CC1", "target": "ADH1 (Saccharomyces cerevisiae, UniProt P00330, H49E)", "observed": "enzyme activity", "action": "inhibitor", "Ki [µM]": 12}
{"SMILES": "CCCC[C@H](NC(=O)[C@H](CCC(N)=O)NC(=O)[C@H](CO)NC(=O)CCCCCN)C(=O)N[C@@H](Cc1ccccc1)B(O)O", "target": "Chymotrypsinogen A", "observed": "enzyme activity", "action": "inhibitor", "method": "fluorescence", "Ki [µM]": 0.00377}
{"SMILES": "c1cc2c(cc1C1CCCCC1)c1c3n2CCNC3CCC1 (stereo not shown)", "target": "Amine oxidase [flavin-containing] A (Maoa, Rattus norvegicus, UniProt P21396)", "observed": "enzyme activity", "action": "inhibitor", "pH": "pH 7.5", "Ki [µM]": 3.6}
{"SMILES": "CCCC[C@H](NC(=O)[C@H](CCC(N)=O)NC(=O)[C@H](CO)NC(=O)[C@H](Cc1ccccc1)NC(=O)CCCCCN)C(=O)N[C@@H](Cc1ccccc1)B(O)O", "target": "Chymotrypsinogen A", "observed": "enzyme activity", "action": "inhibitor", "method": "fluorescence", "Ki [µM]": 0.000135}
{"SMILES": "O=C(CCCn1cc(CN2CCN(c3cc4c(cc3F)c(=O)c(C(=O)O)cn4C3CC3)CC2)nn1)Nc1ccc(S[C@@H]2O[C@H](CO)[C@H](O)[C@H](O)[C@H]2O)cc1", "target": "lecA", "observed": "ligand displacement", "method": "FP", "Ki [µM]": 3}
{"SMILES": "O=[N+]([O-])c1ccc(O[C@@H]2O[C@H](CO)[C@H](O)[C@H](O)[C@H]2O)cc1", "target": "lecA", "observed": "ligand displacement", "method": "FP", "Ki [µM]": 26.9}
{"SMILES": "OCC(F)(F)F", "target": "ADH1 W55R", "observed": "enzyme activity", "action": "inhibitor", "Ki [µM]": 74000}
